Consider two compounds from ChEMBL document CHEMBL1141109, “Synthesis of an estrogen receptor beta-selective radioligand: 5-[18F]fluoro-(2R,3S)-2,3-bis(4-hydroxyphenyl)pentanenitrile and comparison of in vivo distribution with 16alpha-[18F]fluoro-17beta-estradiol” (J Med Chem, 2005).

Series [1] in a line: Biodistribution of [18F]FEDPN in rat muscle after 1 h when given in tail vein; (n=5). Type of series: ADME, organism-based, Muscle tissue. Particulars: in vivo, iv. In short, it runs like this: (§1)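 Immature female Sprague–Dawley rats (<25 days old) under isoflurane/O2 got 20 µCi tracer in 150 µL 20% ethanol/saline by tail vein. […] Rats were killed at 30 min, 1 h or 2 h. Organs were blotted, weighed and gamma-counted against an injectate standard. Data are %ID/g ± SD, five rats per point.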

A short description of series [2]: Biodistribution of [18F]FEDPN in alpha estrogen receptor knock out mouse kidney after 1 h; (n=3). The class given is ADME, organism-based. Particulars: in vivo. The procedure, abridged: (§2)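 ERKO female mice (αERKO or βERKO), rested 48 h after shipping, placed on estrogen-free chow, and staged by daily vaginal smears. Injected in a nonestrous stage with 11 µCi [18F]FEDPN in 130 µL of 10% ethanol/saline. Killed at 30 min, 1 h or 2 h. Organs counted and reported as %ID/g ± SD, three animals per point.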

Series [3] is described as follows: Biodistribution of [18F]-FEDPN in rat thymus after 2 hr when given in tail vein; (n=5). Type of series: ADME, organism-based. The conditions noted are these: in vivo, iv. In short, it runs like this:
(§3)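 Immature female Sprague–Dawley rats (<25 days old) anesthetized with isoflurane/O2. Given 20 µCi tracer by tail vein in 150 µL of 20% ethanol/saline. […] Killed at 30 min, 1 h or 2 h. Blood and organs blotted, weighed and gamma-counted against a standard dilution of the injectate. Reported as %ID/g ± SD, n=5.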

Series [4] in a line: Biodistribution of [18F]FEDPN in beta estrogen receptor knock out mouse fat after 30 min; (n=3). The class given is ADME, organism-based, Adipose tissue. Particulars: in vivo, 0.5 h. The procedure, abridged: (§4)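 αERKO and βERKO mice, staged by daily vaginal smears and kept on estrogen-free chow, were studied in a nonestrous stage. Each mouse received 11 μCi of tracer in 130 μL of 10% ethanol/saline. Mice were killed at 30 min, 1 h or 2 h (n = 3 each). Organs were removed, blotted, weighed and gamma-counted against an injectate standard. Uptake is given as %ID/g ± SD.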

A short description of series [5]: Biodistribution of [18F]FEDPN in alpha estrogen receptor knock out mouse bone after 30 min; (n=3). Particulars: in vivo, 0.5 h. Type of series: ADME, organism-based, Bone element. In short, it runs like this:
as §2

Series [6] can be described thus: Biodistribution of [18F]-FEDPN in rat spleen after 2 hr when given in tail vein; (n=5). Type of series: ADME, organism-based. Particulars: in vivo, iv. The procedure, abridged:
as §3

Series [7] is described as follows: Biodistribution of [18F]FEDPN in rat uterus after 30 min when given in tail vein; (n=5). The class given is ADME, organism-based. Particulars: in vivo, iv, 0.5 h. In short, it runs like this: as §1
Series [8] in a line: Biodistribution of [18F]FEDPN in rat lung after 30 min when given in tail vein; (n=5). The class given is ADME, organism-based. Particulars: in vivo, iv, 0.5 h. In short, it runs like this:
as §1

A short description of series [9]: Biodistribution of [18F]FEDPN in rat thymus after 30 min when given in tail vein; (n=5). The class given is ADME, organism-based. The conditions noted are these: in vivo, iv, 0.5 h. In short, it runs like this: as §1
Series [10] is described as follows: Biodistribution of [18F]-FEDPN in rat fat after 1 h when given in tail vein; (n=5). The class given is ADME, organism-based, Adipose tissue. The conditions noted are these: in vivo, iv. The procedure, abridged:
as §3

Series [11] in a line: Biodistribution of [18F]-FEDPN in rat liver after 2 hr when given in tail vein; (n=5). The conditions noted are these: in vivo, iv. The class given is ADME, organism-based. The procedure, abridged:
as §3

Series [12] can be described thus: Biodistribution of [18F]FEDPN in alpha estrogen receptor knock out mouse lung after 30 min; (n=3). Type of series: ADME, organism-based. The conditions noted are these: in vivo, 0.5 h. The procedure, abridged: as §4
A short description of series [13]: Biodistribution of [18F]FEDPN in beta estrogen receptor knock out mouse uterus after 2 h; (n=3). Type of series: ADME, organism-based. The conditions noted are these: in vivo. The procedure, abridged:
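αERKO and βERKO mice were fed estrogen-free chow and staged by daily vaginal smears. Mice in a nonestrous stage each received 11 µCi tracer in 130 µL 10% ethanol/saline. Organs were taken at 30 min, 1 h or 2 h and gamma-counted. Uptake is expressed as %ID/g ± SD, three animals per point.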

Series [14] can be described thus: Biodistribution of [18F]-FEDPN in rat muscle after 1 hr block when given in tail vein; (n=5). The class given is ADME, organism-based, Muscle tissue. The conditions noted are these: in vivo, iv. The procedure, abridged:
as §3

Series [15] is described as follows: Biodistribution of [18F]FEDPN in beta estrogen receptor knock out mouse blood after 1 h; (n=3). The class given is ADME, organism-based. Particulars: in vivo. In short, it runs like this: as §4
The nature of series [16]: Biodistribution of [18F]FEDPN in rat heart after 30 min when given in tail vein; (n=5). The class given is ADME, organism-based. Particulars: in vivo, iv, 0.5 h. The procedure, abridged: as §1
Series [17] in a line: Biodistribution of [18F]FEDPN in rat ovaries after 2 h when given in tail vein; (n=5). Particulars: in vivo, iv. The class given is ADME, organism-based, Female gonad. The procedure, abridged: as §1
The target in series [18] is T1, Estrogen receptor (Mus musculus) (UniProt O08537+P19785). Briefly: Ratio of [18F]FEDPN uptake in ovaries of ERbeta KO-mouse and ERalpha KO-mouse (nonestrus) after 1 hr.
T1 sequence (O08537 whole entry, looked up): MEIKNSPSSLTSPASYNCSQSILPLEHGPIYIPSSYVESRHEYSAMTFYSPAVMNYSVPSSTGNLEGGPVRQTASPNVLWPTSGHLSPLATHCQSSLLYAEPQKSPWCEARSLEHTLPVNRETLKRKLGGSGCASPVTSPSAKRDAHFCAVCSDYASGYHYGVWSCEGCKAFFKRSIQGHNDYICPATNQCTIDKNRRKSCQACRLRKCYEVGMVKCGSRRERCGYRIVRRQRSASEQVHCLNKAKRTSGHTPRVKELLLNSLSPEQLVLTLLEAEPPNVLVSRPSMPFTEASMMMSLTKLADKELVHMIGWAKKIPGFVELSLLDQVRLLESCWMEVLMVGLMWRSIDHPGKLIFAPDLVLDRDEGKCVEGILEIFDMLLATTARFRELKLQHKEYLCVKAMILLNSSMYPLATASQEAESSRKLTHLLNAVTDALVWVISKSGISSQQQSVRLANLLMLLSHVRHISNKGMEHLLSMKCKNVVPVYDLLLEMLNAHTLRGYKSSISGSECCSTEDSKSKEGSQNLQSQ
T1 sequence (P19785 whole entry, looked up): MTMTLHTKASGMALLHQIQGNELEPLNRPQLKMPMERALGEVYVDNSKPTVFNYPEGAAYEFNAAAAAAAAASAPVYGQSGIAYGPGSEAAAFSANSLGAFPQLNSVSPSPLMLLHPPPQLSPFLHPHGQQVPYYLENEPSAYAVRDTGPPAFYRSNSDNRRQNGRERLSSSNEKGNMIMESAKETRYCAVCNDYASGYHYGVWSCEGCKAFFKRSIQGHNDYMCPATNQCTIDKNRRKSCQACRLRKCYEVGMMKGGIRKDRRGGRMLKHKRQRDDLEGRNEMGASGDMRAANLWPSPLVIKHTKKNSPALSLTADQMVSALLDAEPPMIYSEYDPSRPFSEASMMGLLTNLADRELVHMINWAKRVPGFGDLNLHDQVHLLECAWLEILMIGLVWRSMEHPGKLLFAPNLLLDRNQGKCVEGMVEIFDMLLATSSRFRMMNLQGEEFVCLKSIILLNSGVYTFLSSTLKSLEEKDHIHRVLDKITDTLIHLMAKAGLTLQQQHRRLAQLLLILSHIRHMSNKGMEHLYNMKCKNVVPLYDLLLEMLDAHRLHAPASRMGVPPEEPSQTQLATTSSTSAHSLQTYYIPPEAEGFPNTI
Series [19] can be described thus: Biodistribution of [18F]FEDPN in alpha estrogen receptor knock out mouse muscle after 30 min; (n=3). Type of series: ADME, organism-based, Muscle tissue. The conditions noted are these: in vivo, 0.5 h. In short, it runs like this: as §4
For series [20], the target named is T1, Estrogen receptor (Mus musculus). Briefly: Ratio of [18F]FEDPN uptake in ovaries of ERbeta KO-mouse (diestrus) and ERalpha KO-mouse (nonestrus) after 30 min.
Series [21] can be described thus: Biodistribution of [18F]FES in alpha estrogen receptor knock out mouse fat after 1 h; (n=3). The class given is ADME, organism-based, Adipose tissue. The conditions noted are these: in vivo. The procedure, abridged:
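Female αERKO mice rested 48 h after shipping and fed estrogen-free chow. Estrous stage was checked by daily vaginal smears, and mice were used in diestrus. Each received 13 µCi [18F]FES in 100 µL 10% ethanol/saline. Animals were sacrificed at 30 min, 1 h or 2 h (n = 3 each). Tissue uptake is reported as %ID/g ± SD.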

A short description of series [22]: Biodistribution of [18F]FES in alpha estrogen receptor knock out mouse brain after 1 h; (n=3). The class given is ADME, organism-based. The conditions noted are these: in vivo. The procedure, abridged: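 αERKO mice were kept on estrogen-free chow and studied in diestrus, as staged by vaginal smear. Each was injected with 13 µCi tracer in 100 µL 10% ethanol/saline and killed at 30 min, 1 h or 2 h (n = 3 each). Organ activity was gamma-counted and expressed as %ID/g ± SD.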

Series [23] is described as follows: Biodistribution of [18F]FES in beta estrogen receptor knock out mouse kidney after 1 h; (n=3). Type of series: ADME, organism-based. Particulars: in vivo.
Series [24] can be described thus: Biodistribution of [18F]FES in beta estrogen receptor knock out mouse bone after 1 h; (n=3). The class given is ADME, organism-based, Bone element. Particulars: in vivo.
The nature of series [25]: Biodistribution of [18F]FES in beta estrogen receptor knock out mouse liver after 1 h; (n=3). The class given is ADME, organism-based. Particulars: in vivo.
Series [26] can be described thus: Biodistribution of [18F]FES in beta estrogen receptor knock out mouse liver after 2 h; (n=3). Type of series: ADME, organism-based. Particulars: in vivo.
Series [27] in a line: Biodistribution of [18F]FES in alpha estrogen receptor knock out mouse kidney after 1 h; (n=3). Type of series: ADME, organism-based. The conditions noted are these: in vivo. The procedure, abridged: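 Female αERKO mice were rested 48 h after shipping and fed estrogen-free chow. They were staged by daily vaginal smears and studied in diestrus. Each received 13 µCi [18F]FES in 100 µL 10% ethanol/saline and was sacrificed at 30 min, 1 h or 2 h (n = 3 per time). Tissue uptake is given as %ID/g ± SD.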

The nature of series [28]: Biodistribution of [18F]-FES in beta estrogen receptor knock out mouse lung after 2 h; (n=3). Type of series: ADME, organism-based. The conditions noted are these: in vivo. The procedure, abridged:
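Female βERKO mice in estrus were used because repeated swabbing had induced pseudopregnancy. They were fed estrogen-free chow. Each received 13 µCi [18F]FES in 100 µL 10% ethanol/saline and was sacrificed at 30 min, 1 h or 2 h (n = 3 each). Tissue uptake is given as %ID/g ± SD.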

Series [29] can be described thus: Biodistribution of [18F]FES in beta estrogen receptor knock out mouse muscle after 30 min; (n=3). The class given is ADME, organism-based, Muscle tissue. The conditions noted are these: in vivo, 0.5 h.
A short description of series [30]: Biodistribution of [18F]FES in alpha estrogen receptor knock out mouse uterus after 30 min; (n=3). Type of series: ADME, organism-based. The conditions noted are these: in vivo, 0.5 h.

`N#C[C@H](c1ccc(O)cc1)[C@@H](CCF)c1ccc(O)cc1`: the Biodistribution is 0.22 %ID/g in series [1]; 2.97 %ID/g in series [2]; 0.08 %ID/g in series [3]; 0.89 %ID/g in [4]; 3.47 %ID/g in series [5]; 0.06 %ID/g in [6]. Moreover, the Biodistribution is 0.95 %ID/g in series [7]; 0.71 %ID/g in series [8]; 0.52 %ID/g in series [9]; 0.37 %ID/g in series [10]; 0.62 %ID/g in [11]; 4.32 %ID/g in series [12]. Besides, the Biodistribution turned out to be 0.31 %ID/g in [13]; 0.2 %ID/g in series [14]; 1.12 %ID/g in [15]; 0.49 %ID/g in series [16]; 0.21 %ID/g in series [17]; 1.21 %ID/g in series [19]. Moreover, the Ratio in [18] was 0.79; in series [20] it was 1.32.
`C[C@]12CC[C@@H]3c4ccc(O)cc4CC[C@H]3[C@@H]1C[C@@H](F)[C@@H]2O` [FLUOROESTRADIOL]: the Biodistribution in series [21] worked out at 0.14 %ID/g; in [22] it was 0.07 %ID/g; in [23] it was 2.14 %ID/g; in series [24], 1.08 %ID/g; in series [25], 5.85 %ID/g; in [26] it was 4.54 %ID/g. Further, the Biodistribution in [27] is recorded as 1.07 %ID/g; in series [28], 0.54 %ID/g; in [29], 1.7 %ID/g; in series [30] it was 2.4 %ID/g.
